Experimental data published in ChEMBL document CHEMBL4396897, “Potent 5-Cyano-6-phenyl-pyrimidin-Based Derivatives Targeting DCN1-UBE2M Interaction” (J Med Chem, 2019).
Activity calls are given as the source filed them. The rule behind the calls is not given here.

Columns and labels:
[1] = biological target: T1, DCN1-like protein 1/NEDD8-conjugating enzyme Ubc12 (Homo sapiens) (UniProt Q96GG9+P61081); assay: Inhibition of DCN1-UBE2M protein-protein interaction in human PC9 cells assessed as increase in NRF2 accumulation at 3 uM incubated for 24 hrs by Western blot analysis; type: cell-based
Outline: (§1)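 H1975 and PC9 cells seeded at 1×10⁶ cells, incubated overnight, then treated 24h with compound (0, 0.3, 1, 10 and 20 μM in methods; 3 μM also listed in text). Lysates cleared at 12,000×g, 20 min, 4°C, protein by BCA, SDS–PAGE, nitrocellulose, primary antibodies overnight at 4°C, HRP secondary, ECL. Densitometry normalised to GAPDH; three experiments.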

[2] = biological target: T1, DCN1-like protein 1/NEDD8-conjugating enzyme Ubc12 (Homo sapiens); assay: Inhibition of DCN1-UBE2M protein-protein interaction in human PC9 cells assessed as increase in NQO1 accumulation at 3 uM incubated for 24 hrs by Western blot analysis; type: cell-based; outline: as §1
[3] = biological target: T1, DCN1-like protein 1/NEDD8-conjugating enzyme Ubc12 (Homo sapiens); assay: Inhibition of DCN1-UBE2M protein-protein interaction in human PC9 cells assessed as increase in HO-1 accumulation at 3 uM incubated for 24 hrs by Western blot analysis; type: cell-based; outline: as §1
[4] = biological target: T1, DCN1-like protein 1/NEDD8-conjugating enzyme Ubc12 (Homo sapiens); assay: Inhibition of DCN1-UBE2M protein-protein interaction in human NCI-H1975 cells assessed as increase in HO-1 accumulation at 3 uM incubated for 24 hrs by Western blot analysis; type: cell-based; outline: as §1
[5] = biological target: T1, DCN1-like protein 1/NEDD8-conjugating enzyme Ubc12 (Homo sapiens); assay: Inhibition of DCN1-UBE2M protein-protein interaction in human NCI-H1975 cells assessed as increase in NQO1 accumulation at 3 uM incubated for 24 hrs by Western blot analysis; type: cell-based; outline: as §1
[6] = biological target: T2, NEDD8-activating enzyme E1 catalytic subunit (Homo sapiens) (UniProt Q8TBC4); assay: Inhibition of NEDD8-activating enzyme E1C (unknown origin) assessed as effect on NEDD8/UBE2M complex formation at 10 to 20 uM pre-incubated for 10 mins followed by Mg-ATP addition after 60 mins by SDS-PAGE analysis
T2 sequence (whole entry): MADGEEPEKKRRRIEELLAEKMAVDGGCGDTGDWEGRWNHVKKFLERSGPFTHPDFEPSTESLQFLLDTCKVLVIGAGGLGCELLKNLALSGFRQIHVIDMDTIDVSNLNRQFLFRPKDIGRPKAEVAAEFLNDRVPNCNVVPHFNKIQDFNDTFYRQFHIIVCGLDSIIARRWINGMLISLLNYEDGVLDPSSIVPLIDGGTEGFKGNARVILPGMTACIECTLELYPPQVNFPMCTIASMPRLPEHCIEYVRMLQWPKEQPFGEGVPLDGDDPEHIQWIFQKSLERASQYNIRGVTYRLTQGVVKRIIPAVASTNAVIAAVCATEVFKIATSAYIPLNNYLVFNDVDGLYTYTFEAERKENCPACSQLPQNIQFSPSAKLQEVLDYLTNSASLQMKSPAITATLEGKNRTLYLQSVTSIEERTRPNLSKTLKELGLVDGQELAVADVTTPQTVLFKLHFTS
Outline: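 Cell-free NEDD8~UBE2M formation: NEDD8 E1 mixed with NEDD8, UBE2M and compound (10 and 20µM reference inhibitor, or 1, 10 and 100µM test compound) in reaction buffer, 10 min at room temperature. Started with Mg-ATP, incubated 60 min at 37°C, then 1mM DTT and non-reducing loading buffer added. Resolved on 12% SDS-PAGE.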

[7] = biological target: T1, DCN1-like protein 1/NEDD8-conjugating enzyme Ubc12 (Homo sapiens); assay: Inhibition of DCN1-UBE2M protein-protein interaction in human NCI-H1975 cells assessed as increase in NRF2 accumulation at 3 uM incubated for 24 hrs by Western blot analysis; type: cell-based; outline: as §1

T1 sequence (P61081 whole entry, looked up): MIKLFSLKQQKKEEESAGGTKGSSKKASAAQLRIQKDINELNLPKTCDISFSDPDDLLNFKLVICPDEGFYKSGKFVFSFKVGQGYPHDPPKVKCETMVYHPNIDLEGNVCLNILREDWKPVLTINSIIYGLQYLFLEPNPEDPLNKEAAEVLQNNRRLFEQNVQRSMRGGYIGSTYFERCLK
T1 sequence (Q96GG9 whole entry, looked up): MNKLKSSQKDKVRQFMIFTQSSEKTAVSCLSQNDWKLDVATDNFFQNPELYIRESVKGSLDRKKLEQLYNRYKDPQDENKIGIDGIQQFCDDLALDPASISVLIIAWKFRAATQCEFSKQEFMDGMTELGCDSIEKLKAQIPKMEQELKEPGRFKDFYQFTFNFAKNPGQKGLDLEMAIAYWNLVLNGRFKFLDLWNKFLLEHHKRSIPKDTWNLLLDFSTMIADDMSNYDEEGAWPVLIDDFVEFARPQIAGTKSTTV

inhibition [1]: Active
inhibition [2]: Active
inhibition [3]: Active
inhibition [4]: Active
inhibition [5]: Active
inhibition [6]: Active
inhibition [7]: Active
SMILES: NS(=O)(=O)OC[C@@H]1C[C@@H](n2ccc3c(N[C@H]4CCc5ccccc54)ncnc32)C[C@@H]1O
